Assay results from ChEMBL document CHEMBL1122284, “Aromatic retinoic acid analogues. 2. Synthesis and pharmacological activity” (1983).

Assays:
Cricetinae gen. sp. [1] = experiment: Relative potency with respect to retinoic acid in hamster tracheal organ culture assay (TOC); format: functional, Cricetulus griseus, Trachea
[2] = molecular target: T1, Ornithine decarboxylase (Mus musculus) (UniProt P00860); experiment: Percent inhibition of the induction of ornithine decarboxylase at 1.7 nmol in mouse dorsal epidermis (ODC assay); format: functional
T1 sequence (whole entry): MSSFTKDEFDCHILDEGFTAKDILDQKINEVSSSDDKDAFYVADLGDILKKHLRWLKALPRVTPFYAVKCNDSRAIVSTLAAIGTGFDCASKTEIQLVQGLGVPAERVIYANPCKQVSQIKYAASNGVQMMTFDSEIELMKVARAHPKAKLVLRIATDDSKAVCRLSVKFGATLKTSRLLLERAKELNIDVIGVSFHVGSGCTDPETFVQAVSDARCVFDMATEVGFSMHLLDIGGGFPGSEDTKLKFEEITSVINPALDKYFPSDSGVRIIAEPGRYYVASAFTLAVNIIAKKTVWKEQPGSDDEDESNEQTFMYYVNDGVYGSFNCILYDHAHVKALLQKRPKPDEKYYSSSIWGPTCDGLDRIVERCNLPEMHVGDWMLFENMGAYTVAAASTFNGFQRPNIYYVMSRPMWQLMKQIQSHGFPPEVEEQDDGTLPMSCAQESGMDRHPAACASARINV

[3] = molecular target: T1, Ornithine decarboxylase (Mus musculus); experiment: Percent inhibition of the induction of ornithine decarboxylase at 170 nmol in mouse dorsal epidermis (ODC assay); format: functional
[4] = molecular target: T1, Ornithine decarboxylase (Mus musculus); experiment: Percent inhibition of the induction of ornithine decarboxylase at 17 nmol dose in mouse dorsal epidermis (ODC assay); format: functional
Cricetinae gen. sp. [5] = experiment: Total cultures(0) versus active(7) at 10e-11 M conc. in hamster tracheal organ culture assay (TOC); format: functional, Trachea
In short: (§1)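 Tracheas from Syrian golden hamsters kept on a vitamin A deficient diet from birth to 30–32 days old. Cultured serum-free (CMRL 1066 with insulin, hydrocortisone, glutamine, antibiotics), one explant per dish, 50% O2/45% N2/5% CO2, 36 °C, rocked. 3 days without retinoid, then 7 days with retinoid, medium renewed three times. Histology on day 10. Active means keratin/keratohyaline granules absent. Usually duplicate, 6–7 tracheas per concentration.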

Cricetinae gen. sp. [6] = experiment: Total cultures(13) versus active(13) at 10e-9 M conc. in hamster tracheal organ culture assay (TOC); format: functional, Trachea; in short: as §1
Cricetinae gen. sp. [7] = experiment: Total cultures(4) versus active(13) at 10e-10 M conc. in hamster tracheal organ culture assay (TOC); format: functional, Trachea; in short: as §1
Cricetinae gen. sp. [8] = experiment: ED50 of retinoid required to effect reversal of keratinization; format: functional; in short: as §1
Cricetinae gen. sp. [9] = experiment: Total cultures(6) versus active(6) at 10e-8 M conc. in hamster tracheal organ culture assay (TOC); format: functional, Trachea; in short: as §1
Cricetinae gen. sp. [10] = experiment: Total cultures(0) versus active(12)at 10e-10 M conc. in hamster tracheal organ culture assay (TOC); format: functional, Trachea; in short: as §1
Cricetinae gen. sp. [11] = experiment: Total cultures(1) versus active (13)at 10e-9 M conc. in hamster tracheal organ culture assay (TOC); format: functional, Trachea; in short: as §1
Cricetinae gen. sp. [12] = experiment: Total cultures(2) versus active(12) at 10e-8 M conc. in hamster tracheal organ culture assay (TOC); format: functional, Trachea; in short: as §1
[13] = molecular target: T1, Ornithine decarboxylase (Mus musculus); experiment: Percent inhibition of the induction of ornithine decarboxylase in mouse dorsal epidermis (ODC assay); format: functional
Cricetinae gen. sp. [14] = experiment: Total cultures(12) versus active (3) at 10e-9 M conc. in hamster tracheal organ culture assay (TOC); format: functional, Trachea; in short: as §1
Cricetinae gen. sp. [15] = experiment: Total cultures(14) versus active (4) at 10e-8 M conc. in hamster tracheal organ culture assay (TOC); format: functional, Trachea; in short: as §1
Cricetinae gen. sp. [16] = experiment: Total cultures(6) versus active (1) at 10e-10 M conc. in hamster tracheal organ culture assay (TOC); format: functional, Trachea; in short: as §1
Cricetinae gen. sp. [17] = experiment: Total cultures(15) versus active (14) at 10e-9 M conc. in hamster tracheal organ culture assay (TOC); format: functional, Trachea; in short: as §1
Cricetinae gen. sp. [18] = experiment: Total cultures(15) versus active (15) at 10e-8 M conc. in hamster tracheal organ culture assay (TOC); format: functional, Trachea; in short: as §1
Cricetinae gen. sp. [19] = experiment: Total cultures(15) versus active (7) at 10e-10 M conc. in hamster tracheal organ culture assay (TOC); format: functional, Trachea; in short: as §1
Cricetinae gen. sp. [20] = experiment: Total cultures(12) versus active (10) at 10e-9 M conc. in hamster tracheal organ culture assay (TOC); format: functional, Trachea; in short: as §1
Cricetinae gen. sp. [21] = experiment: Total cultures(6) versus active (2) at 10e-11 M conc. in hamster tracheal organ culture assay (TOC); format: functional, Trachea; in short: as §1
Cricetinae gen. sp. [22] = experiment: Total cultures(7) versus active (7) at 10e-8 M conc. in hamster tracheal organ culture assay (TOC); format: functional, Trachea; in short: as §1
Cricetinae gen. sp. [23] = experiment: Total cultures(13) versus active (8) at 10e-10 M conc. in hamster tracheal organ culture assay (TOC); format: functional, Trachea; in short: as §1
Cricetinae gen. sp. [24] = experiment: Total cultures(0) versus active(6) at 10e-11 M conc. in hamster tracheal organ culture assay (TOC); format: functional, Trachea; in short: as §1
Cricetinae gen. sp. [25] = experiment: Total cultures(12) versus active(12) at 10e-9 M conc. in hamster tracheal organ culture assay (TOC); format: functional, Trachea; in short: as §1
Cricetinae gen. sp. [26] = experiment: Total cultures(3) versus active(11) at 10e-10 M conc. in hamster tracheal organ culture assay (TOC); format: functional, Trachea; in short: as §1
Cricetinae gen. sp. [27] = experiment: Total cultures(10) versus active (12)at 10e-9 M conc. in hamster tracheal organ culture assay (TOC); format: functional, Trachea; in short: as §1
Cricetinae gen. sp. [28] = experiment: Total cultures(11) versus active(12)at 10e-8 M conc. in hamster tracheal organ culture assay (TOC); format: functional, Trachea; in short: as §1
Cricetinae gen. sp. [29] = experiment: Total cultures(6) versus active(13) at 10e-10 M conc. in hamster tracheal organ culture assay (TOC); format: functional, Trachea; in short: as §1

| SMILES | inhibition of control [2] | inhibition of control [4] | Relative activity (Cricetinae gen. sp. [1]) | ED50 (Cricetinae gen. sp. [8]) | other results |
| --- | --- | --- | --- | --- | --- |
| CCOC(=O)c1ccc(/C(F)=C(C)\C=C\C2=C(C)CCCC2(C)C)cc1 |  | 16% | <0.1 | 20 pM | Active/total cultures (Cricetinae gen. sp. [10]): 0%; Active/total cultures (Cricetinae gen. sp. [11]): 8%; Active/total cultures (Cricetinae gen. sp. [12]): 17%; inhibition of control [13]: 5% |
| CCOC(=O)c1ccc(/C=C(C)/C=C/C2=C(C)CCCC2(C)C)o1 | 9% | 9% | <<0.1 | 20 pM | Active/total cultures (Cricetinae gen. sp. [14]): 25%; Active/total cultures (Cricetinae gen. sp. [15]): 29%; Active/total cultures (Cricetinae gen. sp. [16]): 17% |
| CCOC(=O)c1ccc(/C(F)=C(C)/C=C/C2=C(C)CCCC2(C)C)cc1 | 56% | 82% | 2 | 20 pM | Active/total cultures (Cricetinae gen. sp. [27]): 83%; Active/total cultures (Cricetinae gen. sp. [28]): 92%; Active/total cultures (Cricetinae gen. sp. [29]): 46% |

Further lines, with some results ahead:

| inhibition of control [2] | inhibition of control [4] | SMILES | Relative activity (Cricetinae gen. sp. [1]) | ED50 (Cricetinae gen. sp. [8]) | other results |
| --- | --- | --- | --- | --- | --- |
| 62% | 69% | CC1=C(/C=C/C(C)=C/c2ccc(C(=O)O)cc2)C(C)(C)CCC1 | 2 |  | inhibition of control [3]: 87% |
|  | 80% | CCOC(=O)c1ccc(/C=C(C)/C=C/C2=C(C)CCCC2(C)C)cc1 | 1 | 6 pM | Active/total cultures (Cricetinae gen. sp. [5]): 0%; Active/total cultures (Cricetinae gen. sp. [6]): 100%; Active/total cultures (Cricetinae gen. sp. [7]): 31%; Active/total cultures (Cricetinae gen. sp. [9]): 100% |
| 42% | 67% | CC1=C(/C=C/C(C)=C/c2ccc(C(=O)O)s2)C(C)(C)CCC1 | 2 | 20 pM | Active/total cultures (Cricetinae gen. sp. [17]): 93%; Active/total cultures (Cricetinae gen. sp. [18]): 100%; Active/total cultures (Cricetinae gen. sp. [19]): 47% |
| 21% | 39% | CCOC(=O)c1ccc(/C=C(C)/C=C/C2=C(C)CCCC2(C)C)c(OC)c1 | 5 | 6 pM | Active/total cultures (Cricetinae gen. sp. [20]): 83%; Active/total cultures (Cricetinae gen. sp. [21]): 33%; Active/total cultures (Cricetinae gen. sp. [22]): 100%; Active/total cultures (Cricetinae gen. sp. [23]): 62% |
| 37% | 78% | CC1=C(/C=C/C(C)=C/c2ccc(C(=O)O)cc2F)C(C)(C)CCC1 | 5 | 6 pM | Active/total cultures (Cricetinae gen. sp. [24]): 0%; Active/total cultures (Cricetinae gen. sp. [25]): 100%; Active/total cultures (Cricetinae gen. sp. [26]): 27%; Active/total cultures (Cricetinae gen. sp. [9]): 100% |
